Measured values published in ChEMBL document CHEMBL1136049, “Synthesis of syn- and anti-1-amino-3-[18F]fluoromethyl-cyclobutane-1-carboxylic acid (FMACBC), potential PET ligands for tumor detection” (J Med Chem, 2002).

Assays:
Rattus norvegicus [1] = species on record: Rattus norvegicus; experiment: Radioactivity distribution in lungs of normal fischer rat after injection of syn-[18F]-FMACBC after 30 min.; assay type: ADME, organism-based, Lung; conditions: in vivo, 0.5 h
Method in brief: (§1)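 Normal male Fischer 344 rats (200–250 g) were anesthetised with ketamine:xylazine i.m. and given about 85 μCi tracer in 0.3 mL sterile water via a tail vein catheter. Groups of four were killed at 5, 30, 60 and 120 min. Selected tissues were weighed and gamma counted with dose standards, decay-corrected, and expressed as mean %ID/g.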

Rattus norvegicus [2] = species on record: Rattus norvegicus; experiment: Radioactivity distribution in brain of tumor-bearing fischer rat after injection of syn-[18F]-FMACBC after 120 min; assay type: ADME, organism-based; conditions: in vivo, 2 h
Method in brief: (§2)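 Male Fischer 344 rats carrying intracranial rat 9L gliosarcoma, made by stereotaxic injection of 4 × 10^4 cells 17–19 days before. Awake restrained rats received ~35 μCi of 18F tracer in 0.3 mL sterile water IV by tail vein and were killed at 5, 60 or 120 min, n = 3–5. Tissues were weighed, gamma-counted, decay-corrected and expressed as % injected dose per gram.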

Rattus norvegicus [3] = species on record: Rattus norvegicus; experiment: Radioactivity distribution in pancreas of normal fischer rat after injection of syn-[18F]-FMACBC after 120 min.; assay type: ADME, organism-based; conditions: in vivo, 2 h; method in brief: as §1
Rattus norvegicus [4] = species on record: Rattus norvegicus; experiment: Radioactivity distribution in lungs of normal fischer rat after injection of syn-[18F]-FMACBC after 5 min.; assay type: ADME, organism-based, Lung; conditions: in vivo; method in brief: as §1
Rattus norvegicus [5] = species on record: Rattus norvegicus; experiment: Radioactivity distribution in liver of tumor-bearing fischer rat after injection of syn-[18F]-FMACBC after 60 min; assay type: ADME, organism-based; conditions: in vivo, 1 h
Method in brief: (§3)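 Male Fischer 344 rats with intracranial 9L gliosarcoma (4 × 10^4 cells stereotaxically implanted; used 17–19 days after implantation). About 35 μCi tracer in 0.3 mL sterile water was given by tail vein to awake, restrained rats. Rats were killed at 5, 60 or 120 min. Tissues, tumor and contralateral brain were weighed and gamma counted, decay-corrected, and expressed as %ID/g; n = 3–5 per time point.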

Rattus norvegicus [6] = species on record: Rattus norvegicus; experiment: Radioactivity distribution in tumor of tumor-bearing fischer rat after injection of anti-[18F]FMACBC after 5 min; assay type: ADME, organism-based; conditions: in vivo; method in brief: as §3
Rattus norvegicus [7] = species on record: Rattus norvegicus; experiment: Radioactivity distribution in blood of normal fischer rat after injection of anti-[18F]FMACBC after 30 min.; assay type: ADME, organism-based; conditions: in vivo, 0.5 h
Method in brief: (§4)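 Male Fischer 344 rats (200–250 g), normal, fed ad libitum, given ~85 μCi of 18F tracer in 0.3 mL sterile water IV through a tail vein catheter. Anesthesia was ketamine:xylazine IM. Groups of four were killed at 5, 30, 60 and 120 min. Tissues were weighed and gamma-counted against dose standards, decay-corrected, and expressed as mean % injected dose per gram.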

Rattus norvegicus [8] = species on record: Rattus norvegicus; experiment: Radioactivity distribution in testis of normal fischer rat after injection of syn-[18F]-FMACBC after 30 min.; assay type: ADME, organism-based; conditions: in vivo, 0.5 h; method in brief: as §1
Rattus norvegicus [9] = species on record: Rattus norvegicus; experiment: Radioactivity distribution in liver of tumor-bearing fischer rat after injection of anti-[18F]FMACBC after 5 min; assay type: ADME, organism-based; conditions: in vivo; method in brief: as §3
Rattus norvegicus [10] = species on record: Rattus norvegicus; experiment: Radioactivity distribution in kidney of normal fischer rat after injection of syn-[18F]-FMACBC after 5 min.; assay type: ADME, organism-based; conditions: in vivo; method in brief: as §4
Rattus norvegicus [11] = species on record: Rattus norvegicus; experiment: Radioactivity distribution in kidney of tumor-bearing fischer rat after injection of anti-[18F]FMACBC after 5 min; assay type: ADME, organism-based; conditions: in vivo; method in brief: as §2
Rattus norvegicus [12] = species on record: Rattus norvegicus; experiment: Radioactivity distribution in testis of normal fischer rat after injection of anti-[18F]FMACBC after 30 min.; assay type: ADME, organism-based; conditions: in vivo, 0.5 h; method in brief: as §1
Rattus norvegicus [13] = species on record: Rattus norvegicus; experiment: Radioactivity distribution in lung of normal fischer rat after injection of anti-[18F]FMACBC after 60 min.; assay type: ADME, organism-based; conditions: in vivo, 1 h; method in brief: as §1
Rattus norvegicus [14] = species on record: Rattus norvegicus; experiment: Radioactivity distribution in spleen of normal fischer rat after injection of anti-[18F]FMACBC after 30 min.; assay type: ADME, organism-based; conditions: in vivo, 0.5 h; method in brief: as §1
Rattus norvegicus [15] = species on record: Rattus norvegicus; experiment: Radioactivity distribution in spleen of normal fischer rat after injection of syn-[18F]-FMACBC after 60 min.; assay type: ADME, organism-based; conditions: in vivo, 1 h; method in brief: as §1
Rattus norvegicus [16] = species on record: Rattus norvegicus; experiment: Radioactivity distribution in pancreas of normal fischer rat after injection of anti-[18F]FMACBC after 5 min.; assay type: ADME, organism-based; conditions: in vivo; method in brief: as §1
Rattus norvegicus [17] = species on record: Rattus norvegicus; experiment: Radioactivity distribution in pancreas of tumor-bearing fischer rat after injection of syn-[18F]-FMACBC after 60 min; assay type: ADME, organism-based; conditions: in vivo, 1 h; method in brief: as §3
Rattus norvegicus [18] = species on record: Rattus norvegicus; experiment: Radioactivity distribution in brain of normal fischer rat after injection of syn-[18F]-FMACBC after 5 min.; assay type: ADME, organism-based; conditions: in vivo; method in brief: as §4
Rattus norvegicus [19] = species on record: Rattus norvegicus; experiment: Radioactivity distribution in kidney of normal fischer rat after injection of syn-[18F]-FMACBC after 60 min.; assay type: ADME, organism-based; conditions: in vivo, 1 h; method in brief: as §4
Rattus norvegicus [20] = species on record: Rattus norvegicus; experiment: Radioactivity distribution in bone of tumor-bearing fischer rat after injection of anti-[18F]FMACBC after 120 min; assay type: ADME, organism-based, Bone element; conditions: in vivo, 2 h; method in brief: as §2
Rattus norvegicus [21] = species on record: Rattus norvegicus; experiment: Radioactivity distribution in heart of normal fischer rat after injection of syn-[18F]-FMACBC after 120 min.; assay type: ADME, organism-based; conditions: in vivo, 2 h; method in brief: as §4
Rattus norvegicus [22] = species on record: Rattus norvegicus; experiment: Radioactivity distribution in pancreas of normal fischer rat after injection of syn-[18F]-FMACBC after 60 min.; assay type: ADME, organism-based; conditions: in vivo, 1 h; method in brief: as §1
Rattus norvegicus [23] = species on record: Rattus norvegicus; experiment: Radioactivity distribution in brain of normal fischer rat after injection of syn-[18F]-FMACBC after 30 min.; assay type: ADME, organism-based; conditions: in vivo, 0.5 h; method in brief: as §4
Rattus norvegicus [24] = species on record: Rattus norvegicus; experiment: Radioactivity distribution in bone of tumor-bearing fischer rat after injection of syn-[18F]-FMACBC after 120 min; assay type: ADME, organism-based, Bone element; conditions: in vivo, 2 h; method in brief: as §2
Rattus norvegicus [25] = species on record: Rattus norvegicus; experiment: Radioactivity distribution in bone of tumor-bearing fischer rat after injection of syn-[18F]-FMACBC after 5 min; assay type: ADME, organism-based, Bone element; conditions: in vivo; method in brief: as §2
Rattus norvegicus [26] = species on record: Rattus norvegicus; experiment: Radioactivity distribution in heart of tumor-bearing fischer rat after injection of anti-[18F]FMACBC after 120 min; assay type: ADME, organism-based; conditions: in vivo, 2 h; method in brief: as §2
Rattus norvegicus [27] = species on record: Rattus norvegicus; experiment: Radioactivity distribution in bone of normal fischer rat after injection of anti-[18F]FMACBC after 30 min.; assay type: ADME, organism-based, Bone element; conditions: in vivo, 0.5 h; method in brief: as §4
Rattus norvegicus [28] = species on record: Rattus norvegicus; experiment: Radioactivity distribution in pancreas of tumor-bearing fischer rat after injection of anti-[18F]FMACBC after 60 min; assay type: ADME, organism-based; conditions: in vivo, 1 h; method in brief: as §3
Rattus norvegicus [29] = species on record: Rattus norvegicus; experiment: Radioactivity distribution in pancreas of tumor-bearing fischer rat after injection of anti-[18F]FMACBC after 5 min; assay type: ADME, organism-based; conditions: in vivo; method in brief: as §3
Rattus norvegicus [30] = species on record: Rattus norvegicus; experiment: Radioactivity distribution in heart of tumor-bearing fischer rat after injection of anti-[18F]FMACBC after 5 min; assay type: ADME, organism-based; conditions: in vivo; method in brief: as §2
Rattus norvegicus [31] = species on record: Rattus norvegicus; experiment: Radioactivity distribution in liver of tumor-bearing fischer rat after injection of syn-[18F]-FMACBC after 5 min; assay type: ADME, organism-based; conditions: in vivo; method in brief: as §3
Rattus norvegicus [32] = species on record: Rattus norvegicus; experiment: Radioactivity distribution in muscle of normal fischer rat after injection of syn-[18F]-FMACBC after 60 min.; assay type: ADME, organism-based, Muscle tissue; conditions: in vivo, 1 h; method in brief: as §1
Rattus norvegicus [33] = species on record: Rattus norvegicus; experiment: Radioactivity distribution in kidney of normal fischer rat after injection of syn-[18F]-FMACBC after 120 min.; assay type: ADME, organism-based; conditions: in vivo, 2 h; method in brief: as §4
Rattus norvegicus [34] = species on record: Rattus norvegicus; experiment: Radioactivity distribution in bone of normal fischer rat after injection of anti-[18F]FMACBC after 5 min.; assay type: ADME, organism-based, Bone element; conditions: in vivo; method in brief: as §4
Rattus norvegicus [35] = species on record: Rattus norvegicus; experiment: Radioactivity distribution in pancreas of tumor-bearing fischer rat after injection of anti-[18F]FMACBC after 120 min; assay type: ADME, organism-based; conditions: in vivo, 2 h; method in brief: as §3
Rattus norvegicus [36] = species on record: Rattus norvegicus; experiment: Radioactivity distribution in brain of tumor-bearing fischer rat after injection of anti-[18F]FMACBC after 120 min; assay type: ADME, organism-based; conditions: in vivo, 2 h; method in brief: as §2
Rattus norvegicus [37] = species on record: Rattus norvegicus; experiment: Radioactivity distribution in heart of tumor-bearing fischer rat after injection of syn-[18F]-FMACBC after 5 min; assay type: ADME, organism-based; conditions: in vivo; method in brief: as §2
Rattus norvegicus [38] = species on record: Rattus norvegicus; experiment: Radioactivity distribution in tumor of tumor-bearing fischer rat after injection of syn-[18F]-FMACBC after 60 min; assay type: ADME, organism-based; conditions: in vivo, 1 h; method in brief: as §3
Rattus norvegicus [39] = species on record: Rattus norvegicus; experiment: Radioactivity distribution in blood of normal fischer rat after injection of syn-[18F]-FMACBC after 30 min.; assay type: ADME, organism-based; conditions: in vivo, 0.5 h; method in brief: as §4
Rattus norvegicus [40] = species on record: Rattus norvegicus; experiment: Radioactivity distribution in liver of normal fischer rat after injection of syn-[18F]-FMACBC after 5 min.; assay type: ADME, organism-based; conditions: in vivo; method in brief: as §4
Rattus norvegicus [41] = species on record: Rattus norvegicus; experiment: Radioactivity distribution in lung of tumor-bearing fischer rat after injection of anti-[18F]FMACBC after 60 min; assay type: ADME, organism-based; conditions: in vivo, 1 h; method in brief: as §3

N[C@]1(C(=O)O)C[C@@H](CF)C1
ID/g (Rattus norvegicus [1]): 0.46% | ID/g (Rattus norvegicus [2]): 0.27% | ID/g (Rattus norvegicus [3]): 3.88% | ID/g (Rattus norvegicus [4]): 0.75% | ID/g (Rattus norvegicus [5]): 0.33% | ID/g (Rattus norvegicus [6]): 1.28% | ID/g (Rattus norvegicus [7]): 0.39% | ID/g (Rattus norvegicus [8]): 0.29% | ID/g (Rattus norvegicus [9]): 0.87% | ID/g (Rattus norvegicus [10]): 0.57% | ID/g (Rattus norvegicus [11]): 0.96% | ID/g (Rattus norvegicus [12]): 0.25% | ID/g (Rattus norvegicus [13]): 0.41% | ID/g (Rattus norvegicus [14]): 0.63% | ID/g (Rattus norvegicus [15]): 0.54% | ID/g (Rattus norvegicus [16]): 2.56% | ID/g (Rattus norvegicus [17]): 2.08% | ID/g (Rattus norvegicus [18]): 0.26% | ID/g (Rattus norvegicus [19]): 0.45% | ID/g (Rattus norvegicus [20]): 0.19% | ID/g (Rattus norvegicus [21]): 0.6% | ID/g (Rattus norvegicus [22]): 3.13% | ID/g (Rattus norvegicus [23]): 0.24% | ID/g (Rattus norvegicus [24]): 0.13% | ID/g (Rattus norvegicus [25]): 0.26% | ID/g (Rattus norvegicus [26]): 0.52% | ID/g (Rattus norvegicus [27]): 0.31% | ID/g (Rattus norvegicus [28]): 2.48% | ID/g (Rattus norvegicus [29]): 3.26% | ID/g (Rattus norvegicus [30]): 0.58% | ID/g (Rattus norvegicus [31]): 0.64% | ID/g (Rattus norvegicus [32]): 0.61% | ID/g (Rattus norvegicus [33]): 0.46% | ID/g (Rattus norvegicus [34]): 0.52% | ID/g (Rattus norvegicus [35]): 2.17% | ID/g (Rattus norvegicus [36]): 0.28% | ID/g (Rattus norvegicus [37]): 0.52% | ID/g (Rattus norvegicus [38]): 1.59% | ID/g (Rattus norvegicus [39]): 0.33% | ID/g (Rattus norvegicus [40]): 0.66% | ID/g (Rattus norvegicus [41]): 0.38%
